Measurements as given in PubChem BioAssay AID488948 (Broad Institute, 2010).
Records with an inconclusive call do not appear. Activity calls are given as the source filed them.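 The calls were made as follows: active = compounds raising caspase signal whose fitted AC50 is at or under a set limit scaled from top dose; inconclusive = flat fit at middling activation, or poor curve fit; inactive = the rest.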

Tests used:
[1] = apoptosis induction, MEWO cells without priming – caspase-Glo luminescence, dry powder, counter-screen for Bcl2-A1 inhibitor project, dose response (AID 488948); conditions: MEWO unprimed cells, caspase-3/7 Glo luminescence, 3 h, stronger effect = higher value
How it was run: (§1)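 Assay system: unprimed A1-expressing MEWO cells; quantity: 2500 cells per well; medium: RPMI-1640, 10% fetal bovine serum; dosing: compound added by pin transfer, day after plating; schedule: 3 h compound exposure (37 °C), 1 h reagent (RT); detection: CaspaseGlo luminescence after 1 h at room temperature; read-out: caspase activation from luminescent signal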

[2] = test system: MEWO unprimed cells, caspase-3/7 Glo luminescence, 3 h; experiment: as above
How it was run: as §1

For `COc1cccc(C(=O)C(C#N)=C(SC)SC)c1`, the max caspase activation ([1]; at 150 µM) was -3.79% (inactive).
For `C/C1=C/C(=O)O[C@@H]2C[C@@H](CC[C@H](C)/C=C\CC1)O[C@@](O)(C1CSC(=O)N1)C2` (some centres undefined), the max caspase activation ([1]; at 46 µM) was 1.79% (inactive).
With `Nc1nc(F)nc2c1ncn2[C@@H]1O[C@H](CO)[C@@H](O)[C@H]1O` the max caspase activation ([1]; at 0.1 µM) was 2.46% (inactive).
With `Cc1ccc(CS(=O)(=O)c2ncc(Cl)c(C(=O)Nc3nnc(C(C)C)s3)n2)cc1` the max caspase activation ([1]; at 100 µM) was -3.83% (inactive).
For `Cc1cccc(CS(=O)(=O)c2ncc(Cl)c(C(=O)Nc3nnc(C(C)C)s3)n2)c1`, the max caspase activation ([1]; at 150 µM) was -3.23% (inactive).
With `O=C(Oc1cccc(/C=N/Nc2nc(Nc3ccccc3)nc(N3CCOCC3)n2)c1)c1ccco1` the max caspase activation ([1]; at 68 µM) was 2.05% (inactive).
In the case of `CCc1nnc(NC(=O)c2nc(S(=O)(=O)Cc3ccccc3)ncc2Cl)s1`, the max caspase activation ([1]; at 0.068 µM) is reported as -1.73% (inactive).
In the case of `Cc1c(CCOC(=O)c2ccc(N3CCOCC3)c([N+](=O)[O-])c2)sc[n+]1CC#N`, the AC50 [2] is reported as > 100 µM (inactive).
With `CC(C)(C)n1nc(-c2ccc(Cl)cc2)c2c(N)ncnc21` the max caspase activation ([1]; at 150 µM) was 4.52% (inactive).
Work on `Cc1cc(C(=O)CCl)c(C)n1CCc1ccc(Cl)cc1` yielded an AC50 [2] of 18.4 µM.
In the case of `C=C1[C@@H](C)[C@H]2[C@H](Cc3ccccc3)NC(=O)[C@]23OC(=O)/C=C\[C@H](O)CCC[C@@H](C)C/C=C/[C@H]3[C@@H]1O`, the max caspase activation ([1]; at 2.6 µM) is reported as 2.11% (inactive).
In the case of `CCSc1nnc(NC(=O)c2nc(S(=O)(=O)Cc3ccc(F)cc3)ncc2Cl)s1`, the max caspase activation ([1]; at 150 µM) is reported as -5.59% (inactive).
Molecule `COc1ccc(N(C(=O)CCl)C(C(=O)NCCc2ccccc2)c2cccs2)cc1Cl` (centres undefined) has an AC50 [2] of 15.6 µM.
With `Cc1ccc(Sc2c([N+](=O)[O-])c(=O)n(C)c3ccccc23)cc1` the max caspase activation ([1]; at 100 µM) was 3.9% (inactive).
In the case of `CC(=O)N[C@H]1[C@H](O[C@H]2CC[C@@]3(C)C(CC[C@]4(C)C3CC=C3[C@@H]5CC(C)(C)CC[C@]5(C(=O)OC5OCC(O)C(O)C5O)C(O)C[C@]34C)C2(C)C)O[C@H](COC2OCC(O)C(OC3OCC(O)C(O)C3O)C2O)[C@@H](O[C@@H]2O[C@@H](C)[C@H](O)[C@@H](O)[C@H]2O[C@@H]2O[C@@H](C)[C@H](O)[C@@H](O)[C@H]2O)[C@@H]1O` (some centres undefined), the max caspase activation ([1]; at 135 µM) is reported as -2.6% (inactive).
For `Cn1c(=NC(=O)CCl)sc2ccccc21`, the max caspase activation ([1]; at 0.068 µM) was -1.67% (inactive).
For `COc1cc(/C=C(/C#N)c2nc3ccccc3[nH]2)ccc1OCC(=O)Nc1ccccc1C(C)C`, the max caspase activation ([1]; at 9 µM) was 2.17% (inactive).
For `O=C(CCl)N=c1sccn1Cc1ccccc1Cl`, the AC50 [2] was > 150 µM (inactive).
For `CCOC(=O)CSC1=N/C(=C/c2ccc(-n3cncn3)cc2)C(=O)N1C(C)=O`, the AC50 [2] was > 150 µM (inactive).
